Test results as given in ChEMBL document CHEMBL3232837, “Synthesis and evaluation of new Hsp90 inhibitors based on a 1,4,5-trisubstituted 1,2,3-triazole scaffold” (J Med Chem, 2014).
Active and inactive are the calls of the source. The calls are words filed in the database; no cut-off is given here.

Tests used:
NCI-H460 [1] = assay: Cell cycle arrest in human NCI-H460 cells assessed as accumulation at G2/M phase at 2 times IC50 after 24 to 72 hrs by propidium iodide staining-based FACS flow cytometric analysis; type: functional
NCI-H460 [2] = assay: Induction of apoptosis in human NCI-H460 cells assessed as cell with hypodiploid DNA content at 2 times IC50 after 24 to 72 hrs by propidium iodide staining-based FACS flow cytometric analysis; type: functional
A-431 = assay: Antitumor activity against human A431 cells overexpressing EGFR xenografted in CD-1 nude mouse assessed as tumor growth inhibition at 50 mg/kg, ip administered as q5d/week for 2 weeks starting 3 days after tumor injection measured on day 5 post last dose relative to vehicle-treated control; type: functional, organism-based; set-up: dose 50 mg/kg
Procedure, shortened: (§1)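 Female athymic nude mice, 5-6 weeks old; 5 × 10^6 exponentially growing tumor cells inoculated s.c. in right flank. Treatment i.p. from day 3 after tumor injection. Tumor volume measured biweekly as d²·D/2. TVI% = 100 − (mean TV treated/mean TV control × 100), evaluated 5 days after last treatment; Mann-Whitney test vs vehicle group.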

GTL 16 = assay: Antitumor activity against human GTL16 cells overexpressing c-Met xenografted in CD-1 nude mouse assessed as tumor growth inhibition at 50 mg/kg, ip administered as q5d/week for 2 weeks starting 3 days after tumor injection measured on day 5 post last dose relative to vehicle-treated control; type: functional, organism-based; set-up: dose 50 mg/kg; procedure, shortened: as §1
Mus musculus [3] = assay: (§2) In vivo inhibition of HSP90 in human A431 cells overexpressing EGFR xenografted in CD-1 nude mouse assessed as downregulation of EGFR protein expression at 50 mg/kg, ip administered as q5d/week for 2 weeks starting 3 days after tumor injection measured at 2 hrs post last dose by Western blot analysis; type: functional, organism-based; set-up: dose 50 mg/kg; conditions: A-431
Mus musculus [4] = assay: as §2, with “of CDK4” for “of EGFR”; type: functional, organism-based; set-up: dose 50 mg/kg; conditions: A-431
Mus musculus [5] = assay: (§3) In vivo inhibition of HSP90 in human A431 cells overexpressing EGFR xenografted in CD-1 nude mouse assessed as downregulation of AKT protein expression at 50 mg/kg, ip administered as q5d/week for 2 weeks starting 3 days after tumor injection measured at 2 hrs post last dose by Western blot analysis; type: functional, organism-based; set-up: dose 50 mg/kg; conditions: A-431
Mus musculus [6] = assay: In vivo inhibition of HSP90 in human A431 cells overexpressing EGFR xenografted in CD-1 nude mouse assessed as induction of HSP70 protein expression at 50 mg/kg, ip administered as q5d/week for 2 weeks starting 3 days after tumor injection measured at 2 hrs post last dose by Western blot analysis; type: functional, organism-based; set-up: dose 50 mg/kg; conditions: A-431
Mus musculus [7] = assay: as §2, with “human GTL16” for “human A431”, “overexpressing c-Met” for “overexpressing EGFR”, “of c-Met” for “of EGFR”, “at 6” for “at 2”; type: functional, organism-based; set-up: dose 50 mg/kg
Mus musculus [8] = assay: as §3, with “human GTL16” for “human A431”, “overexpressing c-Met” for “overexpressing EGFR”, “at 6” for “at 2”; type: functional, organism-based; set-up: dose 50 mg/kg
Mus musculus [9] = assay: as §2, with “human GTL16” for “human A431”, “overexpressing c-Met” for “overexpressing EGFR”, “of CDK4” for “of EGFR”, “at 6” for “at 2”; type: functional, organism-based; set-up: dose 50 mg/kg
Mus musculus [10] = assay: In vivo inhibition of HSP90 in human GTL16 cells overexpressing c-Met xenografted in CD-1 nude mouse assessed as induction of HSP70 protein expression at 50 mg/kg, ip administered as q5d/week for 2 weeks starting 3 days after tumor injection measured at 6 hrs post last dose by Western blot analysis; type: functional, organism-based; set-up: dose 50 mg/kg
[11] = Metabolic stability in human plasma assessed as compound remaining at 5 uM measured at 120 mins by LC/MS analysis; type: ADME, cell-free
Procedure, shortened: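 Compound added to human plasma at 5 µM final and incubated at 37 °C for up to 120 min. Samples quenched in two volumes of chilled acetonitrile and centrifuged at 4 °C. Remaining compound quantified by LC/MS.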

[12] = Toxicity in ip dosed CD-1 nude mouse xenografted with human A431 cells overexpressing EGFR administered as q5d/week for 2 weeks starting 3 days after tumor injection measured on day 5 post last dose; type: organism-based, A-431; conditions: in vivo
Procedure, shortened: (§4)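 Female athymic nude mice, 5–6 weeks old, implanted s.c. in the right flank with 5 × 10^6 exponentially growing tumour cells and given i.p. doses (mg/10 mL/kg) over 2 weeks starting 3 days after implantation. Toxicity endpoints were maximum body weight loss, BWL% = 100 − [(mean BW day x / mean BW day 1) × 100], and deaths occurring before the first control death.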

[13] = Toxicity in ip dosed CD-1 nude mouse xenografted with GTL16 cells overexpressing c-Met administered as q5d/week for 2 weeks starting 3 days after tumor injection measured on day 5 post last dose; type: organism-based; conditions: in vivo; procedure, shortened: as §4
[14] = target: Heat shock protein HSP 90-alpha (Homo sapiens, UniProt P07900); assay: Displacement of GM-FITC from full-length recombinant human Hsp90-alpha after 4 hrs by fluorescence polarization assay
NCI-H460 [15] = assay: Cytotoxicity against human NCI-H460 cells assessed as growth inhibition after 72 hrs by SRB assay; type: functional, cell-based; conditions: NCI-H460, 72 h
Procedure, shortened: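 NCI-H460 cells grown in RPMI-1640 with 10% heat-inactivated FBS, seeded at about 10% confluence and allowed 24 h recovery. Exposed to graded drug concentrations or solvent for 72 h. Surviving fraction measured by sulforhodamine B. IC50 is the concentration giving a 50% drop in cell number vs vehicle, from dose-response curve fitting; mean of n=4 with SD.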

Histone deacetylase 1 = Histone deacetylase 1 (Homo sapiens, UniProt Q13547); assay: Inhibition of human HDAC-1 using RHKK(Ac) as substrate by fluorescence assay
Sequence of Histone deacetylase 1 (Q13547 whole entry): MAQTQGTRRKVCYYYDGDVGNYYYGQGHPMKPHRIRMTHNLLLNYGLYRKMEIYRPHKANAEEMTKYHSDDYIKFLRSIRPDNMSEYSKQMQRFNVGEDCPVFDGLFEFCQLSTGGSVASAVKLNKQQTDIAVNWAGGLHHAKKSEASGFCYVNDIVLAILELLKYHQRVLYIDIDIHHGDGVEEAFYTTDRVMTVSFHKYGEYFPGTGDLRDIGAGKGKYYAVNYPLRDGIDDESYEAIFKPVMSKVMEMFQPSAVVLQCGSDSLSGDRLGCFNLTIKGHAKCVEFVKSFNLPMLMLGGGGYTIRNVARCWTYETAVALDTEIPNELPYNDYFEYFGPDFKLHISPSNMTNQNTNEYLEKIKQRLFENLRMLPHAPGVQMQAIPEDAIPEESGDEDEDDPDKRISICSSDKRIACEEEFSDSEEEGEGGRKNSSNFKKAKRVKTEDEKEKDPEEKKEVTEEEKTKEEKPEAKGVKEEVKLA

Histone deacetylase 2 = Histone deacetylase 2 (Homo sapiens, UniProt Q92769); assay: Inhibition of human HDAC-2 using RHKK(Ac) as substrate by fluorescence assay
Sequence of Histone deacetylase 2 (Q92769 whole entry): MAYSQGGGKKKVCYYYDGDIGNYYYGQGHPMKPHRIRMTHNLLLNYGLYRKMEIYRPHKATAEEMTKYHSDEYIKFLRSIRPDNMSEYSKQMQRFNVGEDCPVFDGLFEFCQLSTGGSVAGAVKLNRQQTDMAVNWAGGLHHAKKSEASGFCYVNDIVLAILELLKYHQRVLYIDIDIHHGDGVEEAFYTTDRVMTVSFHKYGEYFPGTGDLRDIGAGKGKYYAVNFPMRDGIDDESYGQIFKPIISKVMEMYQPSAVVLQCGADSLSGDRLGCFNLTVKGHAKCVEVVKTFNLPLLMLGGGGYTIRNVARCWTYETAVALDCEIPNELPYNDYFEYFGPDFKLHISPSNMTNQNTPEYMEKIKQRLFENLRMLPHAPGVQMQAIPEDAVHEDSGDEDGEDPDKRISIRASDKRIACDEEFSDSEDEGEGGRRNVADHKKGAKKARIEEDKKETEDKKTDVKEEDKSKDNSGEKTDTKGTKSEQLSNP

[16] = target: Histone deacetylase 3/Nuclear receptor corepressor 2 (HDAC3/NCoR2) (Homo sapiens, UniProt O15379); assay: Inhibition of human HDAC-3/NCOR2 using RHKK(Ac) as substrate by fluorescence assay; type: protein-complex assay
Sequence of Histone deacetylase 3/Nuclear receptor corepressor 2 (HDAC3/NCoR2) (O15379 whole entry): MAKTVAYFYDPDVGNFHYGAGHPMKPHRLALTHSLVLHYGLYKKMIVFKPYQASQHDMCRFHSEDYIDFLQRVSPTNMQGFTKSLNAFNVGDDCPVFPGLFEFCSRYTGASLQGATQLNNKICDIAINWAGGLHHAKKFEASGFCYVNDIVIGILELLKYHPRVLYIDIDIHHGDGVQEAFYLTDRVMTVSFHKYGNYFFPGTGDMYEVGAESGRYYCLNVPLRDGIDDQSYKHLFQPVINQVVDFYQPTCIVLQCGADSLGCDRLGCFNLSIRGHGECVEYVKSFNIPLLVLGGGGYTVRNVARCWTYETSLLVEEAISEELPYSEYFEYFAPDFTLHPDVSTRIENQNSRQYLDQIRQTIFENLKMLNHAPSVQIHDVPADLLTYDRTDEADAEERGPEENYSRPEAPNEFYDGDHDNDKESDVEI
Sequence of Histone deacetylase 3/Nuclear receptor corepressor 2 (HDAC3/NCoR2) (Q9Y618 whole entry, further chain): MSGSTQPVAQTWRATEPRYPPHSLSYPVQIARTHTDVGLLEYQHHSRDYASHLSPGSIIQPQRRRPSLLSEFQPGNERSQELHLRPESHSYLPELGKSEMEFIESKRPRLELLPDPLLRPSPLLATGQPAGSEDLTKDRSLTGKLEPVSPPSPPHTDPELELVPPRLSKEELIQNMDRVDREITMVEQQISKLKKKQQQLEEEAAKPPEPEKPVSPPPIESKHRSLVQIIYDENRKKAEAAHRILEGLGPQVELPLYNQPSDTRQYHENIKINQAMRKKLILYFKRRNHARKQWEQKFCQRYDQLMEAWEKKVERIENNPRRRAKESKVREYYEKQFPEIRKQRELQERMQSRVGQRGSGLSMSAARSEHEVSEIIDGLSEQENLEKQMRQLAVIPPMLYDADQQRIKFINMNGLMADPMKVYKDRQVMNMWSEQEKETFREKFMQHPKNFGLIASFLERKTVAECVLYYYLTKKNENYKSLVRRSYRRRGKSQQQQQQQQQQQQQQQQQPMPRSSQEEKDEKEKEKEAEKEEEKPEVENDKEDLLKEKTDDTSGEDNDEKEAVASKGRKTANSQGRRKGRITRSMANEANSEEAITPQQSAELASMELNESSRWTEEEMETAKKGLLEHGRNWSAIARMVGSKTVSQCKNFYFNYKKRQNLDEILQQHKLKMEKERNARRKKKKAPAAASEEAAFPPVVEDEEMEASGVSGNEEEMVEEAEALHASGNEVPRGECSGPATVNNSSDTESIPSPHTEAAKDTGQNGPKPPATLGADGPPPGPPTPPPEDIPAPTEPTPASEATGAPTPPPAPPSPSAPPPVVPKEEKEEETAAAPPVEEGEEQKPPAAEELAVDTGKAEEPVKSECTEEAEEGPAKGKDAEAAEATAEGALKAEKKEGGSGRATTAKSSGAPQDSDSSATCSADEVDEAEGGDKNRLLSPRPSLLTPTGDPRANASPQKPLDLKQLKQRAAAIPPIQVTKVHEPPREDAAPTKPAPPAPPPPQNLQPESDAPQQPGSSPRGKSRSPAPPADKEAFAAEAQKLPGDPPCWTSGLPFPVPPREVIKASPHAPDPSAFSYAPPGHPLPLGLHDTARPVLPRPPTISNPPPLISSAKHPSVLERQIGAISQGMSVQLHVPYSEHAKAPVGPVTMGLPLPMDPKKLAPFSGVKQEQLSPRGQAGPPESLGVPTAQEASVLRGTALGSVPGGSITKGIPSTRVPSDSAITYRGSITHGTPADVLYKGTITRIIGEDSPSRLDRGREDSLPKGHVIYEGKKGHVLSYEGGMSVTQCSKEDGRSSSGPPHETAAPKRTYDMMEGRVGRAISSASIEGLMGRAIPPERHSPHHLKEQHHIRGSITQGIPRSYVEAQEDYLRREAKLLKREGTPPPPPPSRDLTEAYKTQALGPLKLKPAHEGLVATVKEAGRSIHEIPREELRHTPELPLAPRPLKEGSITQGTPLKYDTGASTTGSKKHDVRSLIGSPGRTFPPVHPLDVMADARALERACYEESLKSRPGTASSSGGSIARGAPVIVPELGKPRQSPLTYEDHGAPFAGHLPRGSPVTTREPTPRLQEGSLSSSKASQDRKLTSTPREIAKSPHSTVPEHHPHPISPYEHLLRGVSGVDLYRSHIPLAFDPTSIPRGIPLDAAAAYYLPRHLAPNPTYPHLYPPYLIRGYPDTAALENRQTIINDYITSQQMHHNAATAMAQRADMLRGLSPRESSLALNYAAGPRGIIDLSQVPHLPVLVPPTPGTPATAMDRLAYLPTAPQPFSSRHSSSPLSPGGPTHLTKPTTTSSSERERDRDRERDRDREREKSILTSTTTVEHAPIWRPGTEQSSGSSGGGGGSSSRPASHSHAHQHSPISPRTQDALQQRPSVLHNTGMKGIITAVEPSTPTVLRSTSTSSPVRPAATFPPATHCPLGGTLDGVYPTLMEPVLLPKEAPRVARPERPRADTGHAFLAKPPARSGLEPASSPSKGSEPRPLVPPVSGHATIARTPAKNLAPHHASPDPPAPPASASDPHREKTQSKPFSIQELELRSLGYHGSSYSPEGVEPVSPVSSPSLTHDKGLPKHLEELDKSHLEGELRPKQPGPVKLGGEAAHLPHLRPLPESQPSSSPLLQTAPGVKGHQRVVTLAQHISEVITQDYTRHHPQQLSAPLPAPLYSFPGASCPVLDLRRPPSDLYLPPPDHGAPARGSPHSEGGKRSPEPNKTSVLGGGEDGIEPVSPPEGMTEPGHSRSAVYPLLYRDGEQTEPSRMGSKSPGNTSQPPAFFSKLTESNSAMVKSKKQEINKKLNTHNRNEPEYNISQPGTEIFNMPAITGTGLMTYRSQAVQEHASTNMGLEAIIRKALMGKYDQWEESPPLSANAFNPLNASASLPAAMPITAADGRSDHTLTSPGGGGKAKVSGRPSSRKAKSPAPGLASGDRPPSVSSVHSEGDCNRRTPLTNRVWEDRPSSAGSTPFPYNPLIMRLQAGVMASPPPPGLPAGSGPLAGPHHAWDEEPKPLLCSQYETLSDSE

Histone deacetylase 4 = Histone deacetylase 4 (Homo sapiens, UniProt P56524); assay: Inhibition of human HDAC-4 using RHKK(Ac) as substrate by fluorescence assay
Sequence of Histone deacetylase 4 (P56524 whole entry): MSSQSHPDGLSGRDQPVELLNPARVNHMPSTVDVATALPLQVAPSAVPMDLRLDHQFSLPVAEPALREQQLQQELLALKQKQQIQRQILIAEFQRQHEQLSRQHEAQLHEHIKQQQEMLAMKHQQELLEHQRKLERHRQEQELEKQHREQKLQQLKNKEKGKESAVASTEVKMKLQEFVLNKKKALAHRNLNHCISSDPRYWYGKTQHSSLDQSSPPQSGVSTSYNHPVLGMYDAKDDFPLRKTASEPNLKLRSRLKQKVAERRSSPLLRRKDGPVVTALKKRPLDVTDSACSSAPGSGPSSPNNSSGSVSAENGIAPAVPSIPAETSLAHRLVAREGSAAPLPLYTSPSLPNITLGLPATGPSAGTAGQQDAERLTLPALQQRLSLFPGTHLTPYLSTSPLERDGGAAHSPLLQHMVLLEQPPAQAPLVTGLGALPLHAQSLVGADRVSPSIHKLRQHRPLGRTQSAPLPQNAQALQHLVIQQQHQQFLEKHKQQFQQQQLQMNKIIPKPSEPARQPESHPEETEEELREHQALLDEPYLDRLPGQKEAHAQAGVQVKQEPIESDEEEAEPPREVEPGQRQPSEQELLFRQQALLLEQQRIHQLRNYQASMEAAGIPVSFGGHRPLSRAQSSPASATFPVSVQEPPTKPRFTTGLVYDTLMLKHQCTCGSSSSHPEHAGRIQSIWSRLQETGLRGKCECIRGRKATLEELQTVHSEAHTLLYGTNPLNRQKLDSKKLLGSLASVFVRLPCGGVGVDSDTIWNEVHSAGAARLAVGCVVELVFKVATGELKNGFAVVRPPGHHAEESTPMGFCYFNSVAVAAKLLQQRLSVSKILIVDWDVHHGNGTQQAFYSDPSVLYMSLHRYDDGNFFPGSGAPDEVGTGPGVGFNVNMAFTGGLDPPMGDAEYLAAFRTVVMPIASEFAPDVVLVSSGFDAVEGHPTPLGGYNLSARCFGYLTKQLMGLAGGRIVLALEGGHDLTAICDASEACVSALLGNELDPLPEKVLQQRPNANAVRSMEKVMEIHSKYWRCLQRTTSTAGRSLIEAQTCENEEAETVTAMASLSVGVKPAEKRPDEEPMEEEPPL

Histone deacetylase 5 = Histone deacetylase 5 (Homo sapiens, UniProt Q9UQL6); assay: Inhibition of human HDAC-5 using RHKK(Ac) as substrate by fluorescence assay
[17] = target: T1, Protein deacetylase HDAC6 (Homo sapiens, UniProt Q9UBN7); assay: Inhibition of human HDAC-6 using RHKK(Ac) as substrate by fluorescence assay
T1 sequence (Q9UBN7 whole entry): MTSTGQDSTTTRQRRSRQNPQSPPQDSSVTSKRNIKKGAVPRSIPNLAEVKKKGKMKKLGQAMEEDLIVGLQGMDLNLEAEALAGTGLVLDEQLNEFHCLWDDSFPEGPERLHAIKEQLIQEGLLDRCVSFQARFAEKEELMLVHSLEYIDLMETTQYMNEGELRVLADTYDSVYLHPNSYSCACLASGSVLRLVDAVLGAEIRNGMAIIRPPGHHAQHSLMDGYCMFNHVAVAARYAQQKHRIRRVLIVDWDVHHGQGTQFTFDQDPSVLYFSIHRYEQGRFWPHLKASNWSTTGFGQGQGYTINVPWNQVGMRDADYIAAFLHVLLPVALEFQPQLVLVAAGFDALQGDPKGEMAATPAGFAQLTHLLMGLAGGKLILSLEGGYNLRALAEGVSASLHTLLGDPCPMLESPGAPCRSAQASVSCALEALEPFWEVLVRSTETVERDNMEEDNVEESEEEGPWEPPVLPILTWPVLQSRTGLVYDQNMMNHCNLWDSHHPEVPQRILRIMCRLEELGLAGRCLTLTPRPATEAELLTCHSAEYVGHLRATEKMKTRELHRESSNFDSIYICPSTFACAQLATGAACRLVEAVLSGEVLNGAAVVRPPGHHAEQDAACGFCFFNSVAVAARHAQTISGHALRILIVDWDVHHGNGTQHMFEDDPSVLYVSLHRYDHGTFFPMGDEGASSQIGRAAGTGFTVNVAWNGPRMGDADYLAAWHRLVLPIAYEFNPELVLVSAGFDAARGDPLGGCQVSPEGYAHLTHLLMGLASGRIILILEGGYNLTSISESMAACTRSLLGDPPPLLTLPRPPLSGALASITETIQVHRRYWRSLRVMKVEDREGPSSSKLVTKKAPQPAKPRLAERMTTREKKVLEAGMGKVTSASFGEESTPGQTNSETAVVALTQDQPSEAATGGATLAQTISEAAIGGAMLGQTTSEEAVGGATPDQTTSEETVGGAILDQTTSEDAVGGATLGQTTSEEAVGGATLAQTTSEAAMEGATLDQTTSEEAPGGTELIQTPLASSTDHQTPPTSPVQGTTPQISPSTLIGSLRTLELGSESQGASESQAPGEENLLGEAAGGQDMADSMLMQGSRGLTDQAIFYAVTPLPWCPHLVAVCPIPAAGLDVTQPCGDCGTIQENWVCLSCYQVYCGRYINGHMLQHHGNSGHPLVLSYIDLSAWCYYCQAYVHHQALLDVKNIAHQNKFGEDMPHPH

Histone deacetylase 8 = target: T2, Histone deacetylase 8 (Homo sapiens, UniProt Q9BY41); assay: Inhibition of human HDAC-8 using RHKK(Ac) as substrate by fluorescence assay
T2 sequence (Q9BY41 whole entry): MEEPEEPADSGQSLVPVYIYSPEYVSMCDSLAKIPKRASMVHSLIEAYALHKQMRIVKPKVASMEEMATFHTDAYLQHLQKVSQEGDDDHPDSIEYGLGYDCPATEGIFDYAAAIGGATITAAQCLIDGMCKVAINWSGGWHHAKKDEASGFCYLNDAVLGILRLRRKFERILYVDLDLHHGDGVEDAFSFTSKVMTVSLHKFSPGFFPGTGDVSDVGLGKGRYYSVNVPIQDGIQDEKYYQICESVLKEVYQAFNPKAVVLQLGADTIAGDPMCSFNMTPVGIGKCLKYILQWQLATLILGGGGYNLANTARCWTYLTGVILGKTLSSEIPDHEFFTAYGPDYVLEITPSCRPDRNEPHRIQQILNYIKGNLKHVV

[18] = target: T3, Polyamine deacetylase HDAC10 (Homo sapiens, UniProt Q969S8); assay: Inhibition of human HDAC-10 using RHKK(Ac) as substrate by fluorescence assay
T3 sequence (Q969S8 whole entry): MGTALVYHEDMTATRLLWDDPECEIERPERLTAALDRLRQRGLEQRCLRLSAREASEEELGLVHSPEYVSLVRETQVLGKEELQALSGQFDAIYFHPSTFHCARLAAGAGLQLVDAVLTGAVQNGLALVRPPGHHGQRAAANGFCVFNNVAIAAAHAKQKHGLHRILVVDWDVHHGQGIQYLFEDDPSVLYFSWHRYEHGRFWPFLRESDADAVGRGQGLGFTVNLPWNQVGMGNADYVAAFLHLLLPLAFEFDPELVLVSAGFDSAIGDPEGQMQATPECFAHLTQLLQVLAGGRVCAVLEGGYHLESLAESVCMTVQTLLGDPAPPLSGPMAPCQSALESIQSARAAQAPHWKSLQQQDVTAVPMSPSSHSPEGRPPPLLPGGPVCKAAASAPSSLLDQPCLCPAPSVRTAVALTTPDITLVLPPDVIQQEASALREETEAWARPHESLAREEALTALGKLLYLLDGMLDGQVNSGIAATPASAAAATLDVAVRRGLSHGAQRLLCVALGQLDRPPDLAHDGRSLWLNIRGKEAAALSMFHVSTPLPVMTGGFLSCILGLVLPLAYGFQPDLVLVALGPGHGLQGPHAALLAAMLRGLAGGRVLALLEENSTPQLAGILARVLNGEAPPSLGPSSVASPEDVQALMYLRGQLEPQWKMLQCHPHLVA

Histone deacetylase 11 = target: T4, Histone deacetylase 11 (Homo sapiens, UniProt Q96DB2); assay: Inhibition of human HDAC-11 using RHKK(Ac) as substrate by fluorescence assay
T4 sequence (Q96DB2 whole entry): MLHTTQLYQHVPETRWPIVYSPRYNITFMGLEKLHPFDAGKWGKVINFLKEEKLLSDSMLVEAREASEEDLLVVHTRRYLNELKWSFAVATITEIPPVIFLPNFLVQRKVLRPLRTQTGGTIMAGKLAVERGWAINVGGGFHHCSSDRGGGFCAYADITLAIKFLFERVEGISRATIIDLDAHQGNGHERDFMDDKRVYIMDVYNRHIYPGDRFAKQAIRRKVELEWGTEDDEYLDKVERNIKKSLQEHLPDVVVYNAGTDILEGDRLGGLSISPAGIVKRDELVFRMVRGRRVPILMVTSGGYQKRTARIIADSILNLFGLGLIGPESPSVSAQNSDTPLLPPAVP

CCNC(=O)c1noc(-c2cc(C(C)C)c(O)cc2O)c1-c1ccc(CN2CCOCC2)cc1 [LUMINESPIB]
Activity (NCI-H460 [1]): Active | Activity (NCI-H460 [2]): Active | TGI (A-431): Active | TGI (GTL 16): Active | inhibition (Mus musculus [3]): Active | inhibition (Mus musculus [4]): Active | inhibition (Mus musculus [5]): Active | inhibition (Mus musculus [6]): Active | inhibition (Mus musculus [7]): Active | inhibition (Mus musculus [8]): Active | inhibition (Mus musculus [9]): Active | inhibition (Mus musculus [10]): Active | remaining at 2 h, 5 µM [11]: 56% | MTD at 2 weeks [12]: 50 mg/kg | MTD at 2 weeks [13]: 50 mg/kg

CC(C)c1cc(-n2nnc(C(=O)NCCCCCCC(=O)NO)c2-c2ccc(CN3CCOCC3)cc2)c(O)cc1O
IC50 [14]: 0.031 µM | IC50 (NCI-H460 [15]): > 1 µM | IC50 (Histone deacetylase 1): 3.1 µM | IC50 (Histone deacetylase 2): 5.61 µM | IC50 [16]: 2.79 µM | IC50 (Histone deacetylase 4): 71.5 µM | IC50 (Histone deacetylase 5): 1.91 µM | IC50 [17]: 0.012 µM | IC50 (Histone deacetylase 8): 0.717 µM | IC50 [18]: 3.22 µM | IC50 (Histone deacetylase 11): 1.77 µM
